Shown are actives, neighbours in structure and some others; about 2.9% of the full set was active somewhere.
rRNA inh HTS = inhibitors of bacterial rRNA selective over humanized ribosomes | GFP signal change (wild-type ribosome), % (test concentration not listed) | 1.6% of 350,000 active | AID 720706 | E. coli WT GFP vs humanized-ribosome RFP mutants, fluorescence, 24 h; active compounds read low; DMSO median 0, no signal -100;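 active = significant combined selectivity score with lowered wild-type GFP, culture density cut under 30%, mutant RFP and density less affected; inactive = any of these conditions unmet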
FGF22 binding = FGF22 (human) thermal shift binding. 1.5% of 340,000 active. recombinant FGF22 thermal shift, SYPRO orange fluorescence; percent of sucrose octasulfate shift, DMSO zero. AID 651658. Q9HCT0. activity (Tm shift, normalised), % at 9.99 µM;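 active = mean Tm shift, scaled 0 neutral to 100 positive control, at about 1.3% or above, every replicate too, limit read from the data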
Target sequence (Q9HCT0 whole entry, looked up): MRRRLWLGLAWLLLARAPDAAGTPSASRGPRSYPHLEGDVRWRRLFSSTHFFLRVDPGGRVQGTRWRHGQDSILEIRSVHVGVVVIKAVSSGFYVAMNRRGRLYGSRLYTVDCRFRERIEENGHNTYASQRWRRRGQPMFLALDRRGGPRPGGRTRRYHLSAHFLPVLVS
PGC1a acetyl inh = modulators of PGC1a acetylation. 0.17% of 350,000 active. inhibition, % at 15.6 µM. AID 651687. U2OS PGC1a acetylation, AlphaScreen anti-acetyl-lysine; with virally co-expressed GCN5 acetyltransferase;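 active = every replicate shows inhibition of at least 40%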
Vif imaging = blocks HIV Vif function. HEK293T cells, Vif self-association by quenched fluorescence, imaging, 24 h. inhibition, % at 7.49 µM. 0.35% of 340,000 active; in the data active = inhibition above about 50%, passing the limit was not always enough
Cneo AK release = causes C. neoformans cell lysis. adenylate kinase release luminescence, 4 h; normalised: neutral wells 0, clomiphene wells 100. lysis activity, % at 15 µM. 0.2% of 360,000 active;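 active = mean lysis activity across replicates of at least 80%, whatever share of replicates individually reach that level; inactive = mean lysis activity below 80%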
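Test system: log-phase Cryptococcus neoformans yeast cells; Quantity: yeast cell density of 5 × 10^6 cells/mL; Buffer or medium: YPD; Doses: single compound concentration per well; Timing: 4 h at 37 °C static, read 1 h later; Measured by: AK luminescence; Read-out basis: lysis from increased AK signal; Control set: Clomiphene as positive control.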
PglD inh = inhibitors of Campylobacter jejuni PglD acetyltransferase; purified PglD enzyme, DTNB colorimetric CoA detection; inhibition, % at 12.5 µM; 0.098% of 360,000 active; in the data active = inhibition above about 16%, passing the limit was not always enough
Of the large screens only hits and unclear results are named; the others gave an inactive call.

O=C(COc1ccccc1)Nc1nccs1	none
COC(=O)c1ccc(COC(=O)[C@@H]2CC(O)CN2S(=O)(=O)c2ccccc2[N+](=O)[O-])cc1 (stereo partly drawn)	rRNA inh HTS -17.4
C[C@@H]1CN([C@@H](C)CO)C(=O)c2cc(NC(=O)CCC(F)(F)F)ccc2O[C@@H](C)CCCCO[C@H]1CN(C)C(=O)C1CCCCC1	none (no result: Vif imaging)
O=C(CN1C(=O)NC(c2ccccc2)(c2ccccc2)C1=O)NCc1cccs1	rRNA inh HTS -36 (no result: PGC1a acetyl inh)
CCCC(NC(=O)CCc1c(C)c2cc3c(-c4ccccc4)coc3cc2oc1=O)C(=O)O (stereo not drawn)	rRNA inh HTS -34 (no result: Vif imaging)
COc1ccccc1CNC(=O)C[C@@H]1CC[C@@H]2[C@H](COc3ccc(NC(C)=O)cc3C(=O)N2C)O1	Cneo AK release 101.0 (no result: Vif imaging)
COc1ccccc1-c1nc(SCC(=O)Nc2ccccc2F)n[nH]1	rRNA inh HTS -26.9 (no result: PGC1a acetyl inh)
C=CC[C@]1(C(=O)OC)N=C(c2ccc(OCCCO)cc2)O[C@H]1c1ccccc1	none (no result: rRNA inh HTS, PGC1a acetyl inh, Vif imaging)
COc1ccc(NC(=O)Nc2ccc3c(c2)C(=O)N([C@@H](C)CO)C[C@@H](C)[C@@H](CN(C)C(=O)NC(C)C)O3)cc1	none (no result: Vif imaging)
O=C(CCCCn1c(=O)[nH]c2ccccc2c1=O)N1CCN(c2cccc(C(F)(F)F)c2)CC1	none (no result: rRNA inh HTS, FGF22 binding, Vif imaging)
O=C(CSCc1ccc(Cl)cc1)NCCSCc1ccco1	none (no result: Cneo AK release, PglD inh)
CCNC(=O)C[C@@H]1CC[C@@H]2[C@@H](COc3ccc(NC(=O)c4cc(C)on4)cc3C(=O)N2C)O1	none (no result: Vif imaging)
C[C@H](CO)N1C[C@H](C)[C@@H](CN(C)C(=O)C2CC2)Oc2ncc(C3=CCCC3)cc2C1=O	none (no result: FGF22 binding, Vif imaging, Cneo AK release, PglD inh)
C[C@@H]1CN([C@H](C)CO)C(=O)c2cccc(NC(=O)c3ccncc3)c2O[C@@H]1CN(C)Cc1ccc(-c2ccccc2)cc1	Cneo AK release 101 (no result: Vif imaging)
Cc1ccc(S(=O)(=O)N2C[C@H]3[C@H]4C(=O)N(c5ccccc5)C(=O)[C@H]4C[C@H](OC(=O)NC4CC4)[C@@]3(O)C2)cc1	none
C[C@@H]1CCCCO[C@@H](CN(C)C(=O)Cc2ccccc2)[C@H](C)CN([C@@H](C)CO)C(=O)c2cc(NC(=O)Nc3ccccc3)ccc2O1	none (no result: Vif imaging)
CCCc1nn2c(-c3ccccc3)nnc2o1	FGF22 binding 43, Vif imaging inconclusive
O=C(CN1CCOCC1)NCC[C@H]1CC[C@H](NC(=O)Nc2ccc(C(F)(F)F)cc2)[C@H](CO)O1	none (no result: Vif imaging)
O=C(O)COc1ccc(/C=C/c2ccc3cccc([N+](=O)[O-])c3n2)cc1	none (no result: PGC1a acetyl inh)
O=C(O)c1ccc(S(=O)(=O)c2ccc3c(c2)C(=O)N(c2ccc(Br)cc2)C3=O)cc1	Vif imaging 66 (no result: PGC1a acetyl inh)
O=C(C[C@H]1CC[C@@H](NC(=O)C2CC2)[C@@H](CO)O1)NC1CCC1	none (no result: Vif imaging)
Cc1ccc(Nc2cc(=O)[nH]c(=O)[nH]2)cc1C	Vif imaging 57
COc1cccc(S(=O)(=O)N(C)C[C@@H]2Oc3ncc(C#Cc4ccc(C(F)(F)F)cc4)cc3C(=O)N([C@H](C)CO)C[C@@H]2C)c1	none (no result: Vif imaging)
O=c1oc(-c2ccc(O)c(O)c2)cc2cccc(O)c12	none
CCC(=O)N(C)C[C@@H]1Oc2ncc(C#CCc3ccccc3)cc2C(=O)N([C@H](C)CO)C[C@@H]1C	PGC1a acetyl inh 100.6 (no result: Vif imaging)
Fc1ccc(-c2csc(=S)[nH]2)cc1	FGF22 binding 43.0 (no result: Cneo AK release, PglD inh)
O=C(C[C@@H]1CC[C@@H]2[C@H](COC[C@H](O)CN2Cc2ccccc2F)O1)NC1CCC1	none (no result: Vif imaging)
COc1cccc(C#Cc2cnc3c(c2)C(=O)N([C@@H](C)CO)C[C@@H](C)[C@H](CN(C)C(=O)C2CCOCC2)O3)c1	none (no result: Vif imaging)
COc1ccccc1CNC(=O)C[C@H]1CC[C@H]2[C@@H](COc3ccc(NC(C)=O)cc3C(=O)N2C)O1	none (no result: Vif imaging)
CC(=O)c1cccc(NC(=O)c2ccc([N+](=O)[O-])o2)c1	none (no result: rRNA inh HTS)
Cn1c(N)c(C(=O)COC(=O)CSc2ccc3ccccc3c2)c(=O)n(C)c1=O	none (no result: PGC1a acetyl inh, Cneo AK release, PglD inh)
CCn1c(SCC(=O)N2CCCC2)nc2ccccc21	FGF22 binding 44 (no result: PGC1a acetyl inh, Cneo AK release, PglD inh)
CCOC(=O)NC(=S)Nc1ccc(C(C)(C)C)cc1	Cneo AK release 173
C[C@@H]1CCCCO[C@H](CN(C)Cc2ccc3c(c2)OCO3)[C@@H](C)CN([C@@H](C)CO)C(=O)c2cc(NC(=O)C3CCCCC3)ccc2O1	FGF22 binding 13.2 (no result: PGC1a acetyl inh, Vif imaging)
Cc1cccc(NC(=O)CC2C(=O)NCCN2C(=O)Nc2ccc(Cl)cc2)c1 (stereo not drawn)	rRNA inh HTS -32 (no result: PGC1a acetyl inh)
C/C=C/c1ccc([C@H]2[C@@H](CO)N(C(=O)CN(C)C)C23CN(C(=O)C2CC2)C3)cc1	none (no result: FGF22 binding, Vif imaging, Cneo AK release, PglD inh)

Screening results as filed in PubChem BioAssay.
